These results are taken from ChEMBL document CHEMBL1154463, “Synthesis and induction of G0-G1 phase arrest with apoptosis of 3,5-dimethyl-6-phenyl-8-(trifluoromethyl)-5,6-dihydropyrazolo[3,4-f][1,2,3,5]tetrazepin-4(3H)-one” (Eur J Med Chem, 2008).

SMILES strings stand for the structures. Where a name gives a salt, the structure may show the parent alone. The source made the active and inactive calls. No cut-off for these calls is given here. Where only a bound is given, the exact number is not on record here.

One may read the IC50 as the concentration needed to halve the response being measured. Broadly, the AC50 is the concentration giving half of the maximal activity seen. A low value points to activity at low concentration.

In assay [1] the test system is HL-60. The experiment in a line: Cytotoxicity against human HL60 cells after 48 hrs by trypan blue exclusion method. Format: functional, cell-based. The settings on record: HL-60, 48 h. The essentials: (§1)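 2 × 10⁵ cells in 1 ml complete medium treated with a range of concentrations, added as freshly prepared DMSO solution (final DMSO ≤0.3% v/v), for 48 h. Viable cells counted and expressed as percent of untreated control proliferation; IC50 = concentration inhibiting 50% of growth, from 48 h exposure. Bars: SE.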

In assay [2] the test system is K562. The experiment in a line: Induction of apoptosis in human K562 cells assessed as accumulation at sub GO-G1 phase accumulation at 50 uM after 48 hrs by flow cytometry. The class given is functional. The essentials: (§2)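 K562 cells cultured 24 h and 48 h without compound or at 25, 50 or […] (unit as printed). Cells washed in ice-cold PBS, resuspended at 10⁶/ml in hypotonic propidium iodide ([…])/0.03% v/v NP-40 in 0.1% sodium citrate for 30 min. DNA content read by flow cytometry as single-parameter histograms; G0–G1 and sub-G0–G1 fractions taken as percent of cells.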
In general terms: A flow cytometer gives signals particle by particle.

For assay [3], the system named is K562. The experiment in a line: Induction of apoptosis in human K562 cells assessed as accumulation at sub GO-G1 phase accumulation after 24 hrs by flow cytometry. Format: functional, cell-based. The essentials:
as §2

The subject of assay [4] is K562. The experiment in a line: Induction of apoptosis in human K562 cells after 48 hrs. The class given is functional, cell-based. Particulars: K562, 48 h.
In assay [5] the test system is K562. The experiment in a line: Induction of apoptosis in imatinib mesylate-resistant human K562 cells after 48 hrs. The class given is functional, cell-based. The essentials: (§3)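 Cells exposed 48 h to a range of concentrations, then 2 × 10⁵ cells pelleted (300 × g) and stained with acridine orange and ethidium bromide ([…]). Read by fluorescence microscopy under oil immersion. Apoptosis scored by perinuclear chromatin condensation and apoptotic bodies, counting ≥300 cells. AC50 = concentration giving 50% apoptotic cells. Bars: SE.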

Assay [6] deals with K562. The experiment in a line: Cell cycle arrest in human K562 cells assessed as accumulation at GO-G1 phase at 50 uM after 48 hrs by flow cytometry. Format: functional. An outline of the steps:
as §2

Assay [7] deals with HL-60. The experiment in a line: Induction of apoptosis in human HL60 cells after 48 hrs. The class given is functional, cell-based. Particulars: HL-60, 48 h. An outline of the steps: as §3
Assay [8] concerns K562. The experiment in a line: Cell cycle arrest in human K562 cells assessed as accumulation at GO-G1 phase after 24 hrs by flow cytometry. Format: functional, cell-based. The essentials:
as §2

In assay [9] the test system is HL-60. The experiment in a line: Induction of apoptosis in multidrug resistant human HL60 cells after 48 hrs. Format: functional, cell-based. Particulars: HL-60, 48 h. An outline of the steps: as §3
Assay [10] has as its system K562. The experiment in a line: Induction of apoptosis in human K562 cells assessed as accumulation at sub GO-G1 phase accumulation at 50 uM after 24 hrs by flow cytometry. Format: functional. An outline of the steps: as §2
Assay [11] deals with K562. The experiment in a line: Cytotoxicity against human K562 cells after 48 hrs by trypan blue exclusion method. The class given is functional, cell-based. Particulars: K562, 48 h. The essentials: as §1
The test system of assay [12] is HL-60. The experiment in a line: Cytotoxicity against multidrug-resistant human HL60 cells after 48 hrs by trypan blue exclusion method. Format: functional, cell-based. Particulars: HL-60, 48 h. An outline of the steps:
as §1

Assay [13] has as its system K562. The experiment in a line: Cytotoxicity against imatinib mesylate-resistant human K562 cells after 48 hrs by trypan blue exclusion method. The class given is functional, cell-based. The settings on record: K562, 48 h. An outline of the steps:
as §1

Assay [14] concerns K562. The experiment in a line: Cell cycle arrest in human K562 cells assessed as accumulation at GO-G1 phase at 50 uM after 24 hrs by flow cytometry. The class given is functional. An outline of the steps: as §2
Assay [15] has as its system HL-60. The experiment in a line: human HL60 cells after 48 hrs. Particulars: HL-60, 48 h.

For the molecule `CN1N=Nc2c(C(F)(F)F)nn(-c3ccccc3)c2N(C)C1=O`, the IC50 in assay [1] was determined as 21 µM; in assay [11] it was 40 µM; in assay [12] it was 30 µM; in assay [13] it was 38 µM. The Activity in [2] is 52.2%; in [6], 28.7%; in [8], “Dose-dependent effect”; in [10] it was 5%; in [14], 60.7%. Moreover, the outcome in assay [3] was inactive. For the same molecule, the AC50 in assay [4] was 57 µM; in [5] (K562, 48 h) it was 62 µM; in assay [7], 36 µM; in assay [9], 38 µM.
Regarding `COc1cccc2c1C(=O)c1c(O)c3c(c(O)c1C2=O)C[C@@](O)(C(C)=O)C[C@@H]3O[C@H]1C[C@H](N)[C@H](O)[C@H](C)O1` [DAUNORUBICIN], the figures for the AC50 in [9] and in assay [15] were 38 µM and 0.1 µM, respectively.
Turning to `Cc1ccc(NC(=O)c2ccc(CN3CCN(C)CC3)cc2)cc1Nc1nccc(-c2cccnc2)n1` [IMATINIB MESYLATE], the AC50 in [4] was 62 µM.
For `CS(=O)(=O)OCCCCOS(C)(=O)=O`, in [5], the outcome was Active.
As to `COc1cc([C@@H]2c3cc4c(cc3[C@@H](O[C@@H]3O[C@@H]5CO[C@@H](C)O[C@H]5[C@H](O)[C@H]3O)[C@H]3COC(=O)[C@H]23)OCO4)cc(OC)c1O` [ETOPOSIDE], the AC50 was 0.4 µM in assay [7] and more than 400 µM in assay [9].
